# According to ChEMBL document CHEMBL4837188, “Identification of Novel Tricyclic Benzo[1,3]oxazinyloxazolidinones as Potent Antibacterial Agents with Excellent Pharmacokinetic Profiles against Drug-Resistant Pathogens” (J Med Chem, 2021):
# Columns and labels:
# Bacillus subtilis = assay: Antibacterial activity against Bacillus subtilis 168 assessed as inhibition of bacterial growth incubated for 18 hrs by broth microdilution method; type: functional
# In short: (§1)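 Broth microdilution in 96-well plates. Media: cation-adjusted Mueller−Hinton broth for S. aureus, brain heart infusion for VRE, Mueller−Hinton broth for the other strains. Incubated at 37 °C for 18 h, then A600 read. Percent growth inhibition calculated against 1% DMSO vehicle.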
# Staphylococcus aureus [1] = assay: Antibacterial activity against vancomycin intermediate Staphylococcus aureus assessed as bacterial growth inhibition after 18 hrs by broth microdilution method; type: functional
# Enterococcus = assay: Antibacterial activity against vancomycin resistant Enterococcus assessed as bacterial growth inhibition after 18 hrs by broth microdilution method; type: functional
# [2] = Cmax in BALB/c mouse at 10 mg/kg, po measured upto 24 hrs by LC-MS/MS analysis; type: ADME, organism-based; parameters: route oral, dose 10 mg/kg, time <=24; details: in vivo
# In short: (§2)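 Female BALB/c mice, 16−21 g, three per route. Oral dosing at 10 mg/kg as a 5 mg/mL suspension in 0.5% carboxymethyl cellulose. IV dosing at 1 mg/kg as a 1 mg/mL solution in 10% DMSO/50% PEG400/40% water. Blood sampled 15 min to 24 h after oral dosing and 5 min to 24 h after iv. LC/MS/MS quantification in ESI positive mode. Noncompartmental analysis; F = (AUCpo×dose_iv)/(AUCiv×dose_po)×100%.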
# Escherichia coli = assay: Antibacterial activity against Escherichia coli 25922 assessed as inhibition of bacterial growth incubated for 18 hrs by broth microdilution method; type: functional; details: ATCC 25922; in short: as §1
# [3] = Metabolic stability in CD-1 mouse liver microsomes incubated for 30 mins by LC-MS analysis; type: ADME, Microsome; details: CD-1, mouse, liver microsomes, read-out: Stabilty
# In short: (§3)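 Microsomes from male CD-1 mouse or pooled human, 1 mg/mL protein in 0.05 M phosphate buffer pH 7.4. Compound at final 0.1 μM with DMSO cosolvent. Incubated at 37 °C with 1 mM NADPH, or with buffer in place of NADPH. Sampled at 0 and 30 min and quenched with acetonitrile. LC−MS measurement; substrate remaining at 30 min normalized to time zero.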
# [4] = AUC (0 to infinity) in BALB/c mouse at 1 mg/kg, iv measured upto 24 hrs by LC-MS/MS analysis; type: ADME, organism-based; parameters: route intravenous, dose 1 mg/kg, time <=24; details: in vivo; in short: as §2
# Staphylococcus aureus [5] = assay: Antibacterial activity against methicillin resistant Staphylococcus aureus assessed as bacterial growth inhibition after 18 hrs by broth microdilution method; type: functional
# Enterococcus faecium = assay: Antibacterial activity against linezolid resistant Enterococcus faecium 13549 assessed as bacterial growth inhibition after 18 hrs by broth microdilution method; type: functional
# [6] = Metabolic stability in CD-1 mouse liver microsomes assessed as substrate remaining in presence of NADPH incubated for 30 mins by LC-MS analysis; type: ADME, Microsome; details: read-out: Stabilty; in short: as §3
# [7] = Elimination half life in BALB/c mouse at 10 mg/kg, po measured upto 24 hrs by LC-MS/MS analysis; type: ADME, organism-based; details: in vivo, read-out: beta t1/2 (converted); in short: as §2
# [8] = Elimination half life in BALB/c mouse at 1 mg/kg, iv measured upto 24 hrs by LC-MS/MS analysis; type: ADME, organism-based; details: in vivo, read-out: beta t1/2 (converted); in short: as §2
# [9] = AUC (0 to infinity) in BALB/c mouse at 10 mg/kg, po measured upto 24 hrs by LC-MS/MS analysis; type: ADME, organism-based; parameters: route oral, dose 10 mg/kg, time <=24; details: in vivo; in short: as §2
# Vero = assay: Cytotoxicity against african green monkey Vero cells after 48 hrs by MTT assay; type: cell-based; details: Chlorocebus sabaeus
# In short: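 Vero cells grown in RPMI1640 with 10% FBS at 37 °C, 5% CO2. Cells diluted to 4 × 10⁵ cells/mL. Compounds given as three-fold serial dilutions, final 64−0.26 μg/mL, for 48 h at 37 °C. Monolayers washed with warm HBSS, then MTT added for 4 h. Absorbance read at 492 nm.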
# [10] = system: Mycobacterium tuberculosis; assay: Antitubercular activity against Mycobacterium tuberculosis H37Rv assessed as inhibition of bacterial growth incubated for 7 days by MABA; type: functional; details: Mycobacterium tuberculosis, H37Rv, 168 h, time 7 day; read-out: MIC
# In short: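 Microplate alamar blue assay. H37Rv or clinical isolates were grown to late log phase in 7H9 broth with glycerol, Tween 80 and ADC, then 2 × 10⁵ CFU added to two-fold dilutions. Final range 32–0.5 μg/mL, lowered to 2–0.016 μg/mL for active compounds. 37 °C, 7 days, then alamar blue 16 h. Fluorescence 530/590 nm. MIC is the lowest concentration giving ≥90% reduction; INH and RFP were controls.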
# [11] = AUC (0 to t) in BALB/c mouse at 10 mg/kg, po measured upto 24 hrs by LC-MS/MS analysis; type: ADME, organism-based; parameters: route oral, dose 10 mg/kg, time <=24; details: in vivo; in short: as §2
# Enterococcus faecalis = assay: Antibacterial activity against Enterococcus faecalis ATCC 29212 assessed as bacterial growth inhibition after 18 hrs by broth microdilution method; type: functional; in short: as §1
# [12] = MRT (0 to infinity) in BALB/c mouse at 1 mg/kg, iv measured upto 24 hrs by LC-MS/MS analysis; type: ADME, organism-based; details: in vivo; in short: as §2
# [13] = MRT (0 to infinity) in BALB/c mouse at 10 mg/kg, po measured upto 24 hrs by LC-MS/MS analysis; type: ADME, organism-based; details: in vivo; in short: as §2
# [14] = Oral bioavailability in BALB/c mouse at 10 mg/kg measured upto 24 hrs by LC-MS/MS analysis; type: ADME, organism-based; details: in vivo; in short: as §2
# [15] = Inhibition of mitochondrial protein synthesis in […] H9C2 cells after 5 days by ELISA; type: functional, cell-based; details: Rattus norvegicus, H9c2, 120 h
# In short: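 H9C2 cells in DMEM with 10% FBS, glutamine and NEAA, seeded at 1500 cells/well. After 18 h, compounds added at final 200 to 0.03 μM in nine 3-fold steps, then 5 days at 37 °C, 5% CO2. Negative control 0.5% DMSO. Mitochondrial protein synthesis read by MitoBiogenesis In-Cell ELISA; IC50 fitted.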
# Staphylococcus aureus [16] = assay: Antibacterial activity against Staphylococcus aureus ATCC 29213 assessed as inhibition of bacterial growth incubated for 18 hrs by broth microdilution method; type: functional; in short: as §1
# [17] = Metabolic stability in pooled human liver microsomes incubated for 30 mins by LC-MS analysis; type: ADME, Microsome; details: read-out: Stabilty; in short: as §3
# [18] = Apparent volume of distribution in BALB/c mouse at 1 mg/kg, iv measured upto 24 hrs by LC-MS/MS analysis; type: ADME, organism-based; details: in vivo, read-out: Vz; in short: as §2
# [19] = AUC (0 to t) in BALB/c mouse at 1 mg/kg, iv measured upto 24 hrs by LC-MS/MS analysis; type: ADME, organism-based; parameters: route intravenous, dose 1 mg/kg, time <=24; details: in vivo; in short: as §2
# [20] = Tmax in BALB/c mouse at 10 mg/kg, po measured upto 24 hrs by LC-MS/MS analysis; type: ADME, organism-based; details: in vivo; in short: as §2
structure (smiles),measurement,setting,value
CC(=O)NC[C@@H]1OC(=O)N2Cc3cc(-c4ccc(C#N)nc4)c(F)cc3O[C@@H]12,MIC,Bacillus subtilis,0.125 µg/mL
same,MIC,Staphylococcus aureus [1],0.25 µg/mL
same,MIC,Enterococcus,0.25 µg/mL
same,Cmax,[2],10300 ng/mL
same,MIC,Escherichia coli,> 64 µg/mL
same,remaining at 0.5 h,[3],108%
same,AUC(0-inf),[4],6160 ng·h/mL
same,MIC,Staphylococcus aureus [5],0.25 µg/mL
same,MIC,Enterococcus faecium,2 µg/mL
same,remaining at 0.5 h,[6],95.5%
same,half-life,[7],3.76 h
same,half-life,[8],4.08 h
same,AUC(0-inf),[9],78700 ng·h/mL
same,IC50,Vero,> 64 µg/mL
same,MIC,[10],0.4 µg/mL
same,AUC(0-t) at 24 h,[11],77600 ng·h/mL
same,MIC,Enterococcus faecalis,0.5 µg/mL
same,MRT inf,[12],4.71 h
same,MRT inf,[13],5.86 h
same,bioavailability,[14],128%
same,IC50,[15],1.63 µM
same,MIC,Staphylococcus aureus [16],0.125 µg/mL
same,remaining at 0.5 h,[17],106%
same,Vd,[18],0.762 L/kg
same,AUC(0-t) at 24 h,[19],6080 ng·h/mL
same,Tmax,[20],1.33 h
